The target of assay [1] is Nitric oxide synthase (inducible and endothelial) (Homo sapiens) (UniProt P35228+P29474). In words: Selectivity is the ratio between the IC50 values of heNOS and hiNOS. It counts as protein assay. In outline:
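Recombinant human iNOS/eNOS expressed in Sf9 cells (baculovirus), partially purified by DEAE-Sepharose. Eight inhibitor concentrations were tested with 30 μM final L-arginine containing [3H]arginine, in Tris pH 7.6 with BSA, DTT, CaCl2, FAD, tetrahydrobiopterin and NADPH, 15 min at 37 °C. eNOS also had 40 nM calmodulin. [3H]citrulline was separated on cation-exchange resin and counted. Assays were run at least in duplicate; IC50 was derived.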

The target of another assay is T1, Nitric oxide synthase 3 (Homo sapiens, UniProt P29474).
T1 sequence (P29474 whole entry): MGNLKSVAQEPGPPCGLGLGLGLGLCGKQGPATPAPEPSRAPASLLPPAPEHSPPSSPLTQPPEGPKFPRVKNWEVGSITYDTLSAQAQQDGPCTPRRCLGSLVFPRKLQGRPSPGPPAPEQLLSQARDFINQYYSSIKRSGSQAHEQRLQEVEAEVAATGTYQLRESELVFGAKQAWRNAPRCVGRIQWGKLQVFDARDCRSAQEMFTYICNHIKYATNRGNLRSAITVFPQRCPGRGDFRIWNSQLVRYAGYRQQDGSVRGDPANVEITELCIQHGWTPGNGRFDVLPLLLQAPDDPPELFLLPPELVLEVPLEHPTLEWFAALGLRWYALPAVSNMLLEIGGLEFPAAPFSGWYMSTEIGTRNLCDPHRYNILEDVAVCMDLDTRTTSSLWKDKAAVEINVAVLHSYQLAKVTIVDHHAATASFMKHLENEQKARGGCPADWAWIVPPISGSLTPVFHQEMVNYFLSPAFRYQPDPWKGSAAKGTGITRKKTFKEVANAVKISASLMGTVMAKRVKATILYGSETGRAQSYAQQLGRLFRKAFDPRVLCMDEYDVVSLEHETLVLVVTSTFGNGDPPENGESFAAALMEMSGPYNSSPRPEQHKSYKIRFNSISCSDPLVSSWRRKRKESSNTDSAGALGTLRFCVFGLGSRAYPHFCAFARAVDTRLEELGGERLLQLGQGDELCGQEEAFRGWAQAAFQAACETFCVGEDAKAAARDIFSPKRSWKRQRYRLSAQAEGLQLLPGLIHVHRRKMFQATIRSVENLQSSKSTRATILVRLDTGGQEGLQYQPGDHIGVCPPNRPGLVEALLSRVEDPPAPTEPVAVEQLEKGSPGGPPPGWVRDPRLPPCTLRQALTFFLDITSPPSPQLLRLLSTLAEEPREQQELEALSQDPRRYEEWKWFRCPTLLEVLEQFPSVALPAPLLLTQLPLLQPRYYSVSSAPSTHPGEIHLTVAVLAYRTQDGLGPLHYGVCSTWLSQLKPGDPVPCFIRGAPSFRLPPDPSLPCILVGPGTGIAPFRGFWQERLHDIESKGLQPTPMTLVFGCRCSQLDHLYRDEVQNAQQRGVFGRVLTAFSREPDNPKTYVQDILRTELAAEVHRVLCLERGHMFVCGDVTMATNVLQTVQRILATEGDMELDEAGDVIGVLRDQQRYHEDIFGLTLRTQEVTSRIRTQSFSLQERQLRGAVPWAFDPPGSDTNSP
In words: inhibition of human endothelial constitutive Endothelial nitric oxide synthase (heNOS).

The target of assay [2] is Nitric oxide synthase, inducible (Homo sapiens, UniProt P35228). In words: Inhibition of human Inducible nitric oxide synthase.
Another assay deals with Nitric oxide synthase 1 (Homo sapiens, UniProt P29475). Put plainly: Inhibition of human Neuronal nitric oxide synthase.
For a further assay, the system named is Rattus norvegicus. In words: Compound at an oral dose of 10 mg/Kg was tested in vivo for the inhibition of plasma nitrite levels in LPS-treated rats. It counts as functional. An outline of the steps:
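Male Lewis rats dosed orally 1 h before intraperitoneal LPS (10–12.5 mg/kg) to induce iNOS. Plasma nitrite/nitrate measured 5 h after LPS by fluorometric assay. Percent inhibition is relative to LPS-only versus saline controls; n = 6 animals/dose.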

Sequence of Nitric oxide synthase, inducible (P35228 whole entry): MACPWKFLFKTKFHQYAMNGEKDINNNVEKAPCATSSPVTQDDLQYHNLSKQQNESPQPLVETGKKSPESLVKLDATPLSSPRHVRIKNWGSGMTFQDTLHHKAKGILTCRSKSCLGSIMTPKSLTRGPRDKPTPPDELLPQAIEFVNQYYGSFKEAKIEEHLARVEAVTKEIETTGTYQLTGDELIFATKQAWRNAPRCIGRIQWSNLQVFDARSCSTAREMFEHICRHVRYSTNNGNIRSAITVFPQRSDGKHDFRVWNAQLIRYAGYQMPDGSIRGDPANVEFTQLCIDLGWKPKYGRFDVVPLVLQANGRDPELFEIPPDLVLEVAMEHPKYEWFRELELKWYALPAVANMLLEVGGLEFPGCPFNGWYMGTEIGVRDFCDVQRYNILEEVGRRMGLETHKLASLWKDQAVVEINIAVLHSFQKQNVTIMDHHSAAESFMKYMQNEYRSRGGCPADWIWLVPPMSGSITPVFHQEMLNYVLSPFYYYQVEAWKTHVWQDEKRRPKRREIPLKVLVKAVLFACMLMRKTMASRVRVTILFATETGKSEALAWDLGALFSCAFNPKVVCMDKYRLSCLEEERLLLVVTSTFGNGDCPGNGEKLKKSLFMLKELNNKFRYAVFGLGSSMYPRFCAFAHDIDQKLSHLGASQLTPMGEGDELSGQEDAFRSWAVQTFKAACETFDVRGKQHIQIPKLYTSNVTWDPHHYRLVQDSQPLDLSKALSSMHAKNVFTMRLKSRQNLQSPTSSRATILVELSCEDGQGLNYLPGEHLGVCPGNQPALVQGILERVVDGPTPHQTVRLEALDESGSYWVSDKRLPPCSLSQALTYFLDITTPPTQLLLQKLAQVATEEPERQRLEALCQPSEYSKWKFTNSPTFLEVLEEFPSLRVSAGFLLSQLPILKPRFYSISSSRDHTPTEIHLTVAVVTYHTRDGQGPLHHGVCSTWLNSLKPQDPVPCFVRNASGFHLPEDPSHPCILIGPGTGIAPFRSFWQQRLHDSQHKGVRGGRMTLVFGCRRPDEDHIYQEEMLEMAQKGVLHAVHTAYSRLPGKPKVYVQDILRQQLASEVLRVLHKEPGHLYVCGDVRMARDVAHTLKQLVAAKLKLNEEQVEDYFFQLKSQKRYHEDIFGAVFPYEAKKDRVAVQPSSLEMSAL
Sequence of Nitric oxide synthase (inducible and endothelial) (Homo sapiens) (P35228 whole entry, looked up, one chain of several): as the sequence (P35228 whole entry) above
Sequence of Nitric oxide synthase 1 (P29475 whole entry): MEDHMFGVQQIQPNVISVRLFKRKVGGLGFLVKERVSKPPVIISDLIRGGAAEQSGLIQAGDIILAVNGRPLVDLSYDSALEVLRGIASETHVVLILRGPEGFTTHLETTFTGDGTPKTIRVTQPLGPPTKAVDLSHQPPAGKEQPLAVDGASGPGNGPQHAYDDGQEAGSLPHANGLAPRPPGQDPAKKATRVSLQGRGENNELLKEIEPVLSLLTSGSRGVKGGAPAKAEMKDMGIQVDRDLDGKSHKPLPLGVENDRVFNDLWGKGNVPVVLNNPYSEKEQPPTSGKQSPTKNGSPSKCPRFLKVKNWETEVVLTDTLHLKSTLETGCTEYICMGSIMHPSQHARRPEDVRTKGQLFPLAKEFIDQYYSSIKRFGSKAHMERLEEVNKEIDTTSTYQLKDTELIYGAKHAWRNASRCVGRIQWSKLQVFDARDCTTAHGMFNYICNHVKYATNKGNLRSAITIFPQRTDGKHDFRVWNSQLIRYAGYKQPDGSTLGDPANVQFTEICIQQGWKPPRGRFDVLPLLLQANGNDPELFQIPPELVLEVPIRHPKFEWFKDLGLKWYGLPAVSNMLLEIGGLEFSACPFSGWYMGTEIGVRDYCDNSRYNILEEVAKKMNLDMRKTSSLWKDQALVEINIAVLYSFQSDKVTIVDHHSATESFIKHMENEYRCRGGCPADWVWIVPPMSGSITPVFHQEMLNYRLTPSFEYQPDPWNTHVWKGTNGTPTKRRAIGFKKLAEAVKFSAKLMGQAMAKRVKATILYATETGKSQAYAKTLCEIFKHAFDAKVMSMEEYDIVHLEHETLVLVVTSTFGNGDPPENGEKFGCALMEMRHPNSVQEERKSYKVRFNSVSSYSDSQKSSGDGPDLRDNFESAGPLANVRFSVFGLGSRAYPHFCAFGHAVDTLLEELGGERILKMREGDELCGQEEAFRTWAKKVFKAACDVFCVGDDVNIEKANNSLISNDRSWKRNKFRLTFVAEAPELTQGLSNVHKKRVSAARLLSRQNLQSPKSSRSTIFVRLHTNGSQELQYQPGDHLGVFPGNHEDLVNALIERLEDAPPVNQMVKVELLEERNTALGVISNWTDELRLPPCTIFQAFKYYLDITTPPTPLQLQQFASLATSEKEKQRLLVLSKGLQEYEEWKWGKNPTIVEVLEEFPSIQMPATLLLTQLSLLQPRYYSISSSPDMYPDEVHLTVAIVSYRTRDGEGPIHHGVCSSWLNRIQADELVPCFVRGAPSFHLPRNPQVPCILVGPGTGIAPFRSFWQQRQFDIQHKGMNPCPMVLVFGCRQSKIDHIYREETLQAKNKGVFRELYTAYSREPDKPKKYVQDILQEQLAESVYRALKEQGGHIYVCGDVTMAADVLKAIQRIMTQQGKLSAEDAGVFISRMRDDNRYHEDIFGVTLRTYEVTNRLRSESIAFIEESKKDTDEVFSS

In the case of `NC1=NC(CC2CCCCC2)CCC1` (stereo not given), in assay [1], the Selectivity amounted to 64.

As a reminder, the IC50 is the midpoint of a concentration-inhibition curve. Read a low IC50 as inhibition by little substance. For the compound `NC1=NC(C(F)(F)F)CCC1` (stereo not given), the IC50 at Nitric oxide synthase 3 was determined as 2 µM; in assay [2] it was 0.5 µM; at Nitric oxide synthase 1, 0.5 µM. Besides, in assay [1], the Selectivity worked out at 4.

`CNC1=NCCCC1`: the IC50 (on Nitric oxide synthase 3; in assay [2]; against Nitric oxide synthase 1) was over 100 µM each time.

Take `CCCC1CCCC(N)=N1` (stereo not given): the IC50 worked out at 2.2 µM against Nitric oxide synthase 3, 0.2 µM in assay [2] and 0.5 µM on Nitric oxide synthase 1. Also, the Selectivity in assay [1] is 11.

Take `CCCC1CCN=C(N)C1` (stereo not given): the 50% inhibitory concentration (IC50) (against Nitric oxide synthase 3; in assay [2]; on Nitric oxide synthase 1) was over 100 µM each time.

Turning to `CN1CCCCC1=N`, the IC50 (on Nitric oxide synthase 3; in assay [2]; at Nitric oxide synthase 1) was over 100 µM each time.

On to `NC1=Nc2ccccc2CC1`, for which the IC50 was found to be 218 µM at Nitric oxide synthase 3, 99 µM in assay [2] and 28 µM against Nitric oxide synthase 1. The Selectivity in assay [1] is 2.

The compound `NC1=NC(Cc2ccccc2)CCC1` (stereo not given) registered an IC50 against Nitric oxide synthase 1 of 0.9 µM.

Turning to `CC1CCC(N)=NC1` (stereo not given), the IC50 stood at 58 µM against Nitric oxide synthase 3 and 5.1 µM in assay [2].

The inhibition in vivo is the drop in the measured response relative to a control, in per cent. Read a high inhibition in vivo as a strong effect. Consider `CC1CC(N)=NC(C)C1` (stereo not given), for which the results for the IC50 (against Nitric oxide synthase 3; in assay [2]; against Nitric oxide synthase 1) were 0.3 µM, 0.08 µM and 0.06 µM, respectively. For the same compound, the inhibition in vivo at 10 mg/kg in the assay on Rattus norvegicus came out at 98%. Further, the Selectivity in assay [1] came out at 4.

Take `NC1=NC(C2CCCCC2)CCC1` (stereo not given): the IC50 against Nitric oxide synthase 3 came to 142 µM; in assay [2], 8.7 µM; on Nitric oxide synthase 1 it was 5.3 µM. The compound also gave an inhibition in vivo at 10 mg/kg in the assay on Rattus norvegicus of 18%. For the same compound, in assay [1], the Selectivity was 16.

For `CC1CCCN=C1N` (stereo not given), the IC50 stood at 3 µM against Nitric oxide synthase 3, 6 µM in assay [2] and 0.7 µM against Nitric oxide synthase 1. In assay [1], the Selectivity is 0.5.

For `N=C1CCCCN1`, the IC50 in assay [2] is 1.1 µM. The compound also returned an inhibition in vivo at 10 mg/kg in the assay on Rattus norvegicus of 62%.

As for `CCC1CCN=C(N)C1` (stereo not given), in assay [1], the Selectivity turned out to be 5.

As to `CC1(C)CCN=C(N)C1`, the IC50 on Nitric oxide synthase 3 amounted to 5.3 µM; in assay [2] it was 3.4 µM; on Nitric oxide synthase 1, 5.9 µM. Also, the Selectivity in assay [1] was 1.6.

`CC1CCN=C(N)C1` (stereo not given) had an IC50 in assay [2] of 0.1 µM. In the assay with Rattus norvegicus, 10 mg/kg produced 87% inhibition in vivo.

For `NC1=NCCC(C(F)(F)F)C1` (stereo not given), the IC50 against Nitric oxide synthase 3 is 47 µM; in assay [2], 3.2 µM; at Nitric oxide synthase 1, 3.3 µM. The inhibition in vivo at 10 mg/kg with Rattus norvegicus stood at 24%. Besides, the Selectivity in assay [1] is 15.

`CC1CCCC(N)=N1` (stereo not given): the results for the IC50 (at Nitric oxide synthase 3; in assay [2]; against Nitric oxide synthase 1) were 0.6 µM, 0.5 µM and 0.4 µM, respectively. In assay [1], the Selectivity turned out to be 1.

With `CCC1CCNC(=N)C1` (stereo not given), the IC50 on Nitric oxide synthase 3 amounted to 13 µM; in assay [2], 2.6 µM; against Nitric oxide synthase 1 it was 1.6 µM.

Values taken from ChEMBL document CHEMBL1131208, “Substituted 2-iminopiperidines as inhibitors of human nitric oxide synthase isoforms” (J Med Chem, 1998).
